Paper PMC11718131 (Communications Biology, 2025)
Peptide text beside a SMILES is read from it. * marks the point of attachment. Cbz = O=C(OCc1ccccc1)*

How the values were obtained:
[1] = cited from earlier work
[2] = test system: wildtype (WT) CA2; details: in words; cited from earlier work
[3] = test system: proteasome; GFP-CA2-DRD fusion in Jurkat cells; test: Proteasome inhibition assay; type: cell-based, human; details: 10 µM MG132, 4 h without ACZ after 24 h ACZ; versus vehicle
Summary of the method: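 Cells then washed with fresh media and split in two: one arm […] 10 µM MG132 for 4 h. GFP expression read by flow cytometry.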

[4] = Huntington's disease; cited from earlier work

## CC(=O)Nc1nnc(S(N)(=O)=O)s1 [ACZ, acetazolamide]
[1]; FDA-approved and clinically used doses
  total in vivo exposure levels: ~ 100 µM
[1]; approved doses, in words
  total concentrations in plasma and other tissues: micromolar range
[2]
  affinity to CA2: low nanomolar affinity

## CC(C)C[C@@H](C=O)NC(=O)[C@H](CC(C)C)NC(=O)[C@H](CC(C)C)NC(=O)OCc1ccccc1 [MG132] (Cbz-Leu-Leu-Leu-aldehyde)
[3]
  decrease in GFP levels after ACZ withdrawal: smaller decrease in GFP levels

## CC1(C)CC(Oc2ccc(-c3ccc(-c4cn[nH]c4)cc3O)nn2)CC(C)(C)N1 [branaplam]
[4]
  clinical trial outcome: halted because of drug-related side effects
